For experiment [1], the target named is GABA-A receptor; anion channel. As to the kind of experiment: In vitro inhibition of binding to the benzodiazepine receptor in rat cerebral cortical membrane using [3H]diazepam as radioligand. Type of experiment: cell membranes. The method in brief:
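Rat cerebral cortex homogenized in 50 mM Tris-HCl, pH 7.4, spun at 20000g for 20 min at 4 °C, and washed three times. Nonspecific binding was measured with 10 μM flunitrazepam (final). IC50 was estimated from Hill plots.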

The species named for a further experiment is Rattus norvegicus. As to the kind of experiment: In vitro inhibition of [3H]diazepam binding to GABA-A benzodiazepine receptor of rat cerebral cortical membrane. The method in brief: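 Rat cerebral cortex homogenized in 50 mM Tris-HCl, pH 7.4, spun at 20000g for 20 min at 4 °C, and washed three times. […] Nonspecific binding was measured with 10 μM flunitrazepam (final). IC50 was estimated from Hill plots.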

Experiment [2] concerns Mus musculus. As to the kind of experiment: Proconvulsant effect on mice 120 min after ip administration of a 25 mg/kg dose. Type of experiment: functional. To be noted: route intraperitoneal. In outline: (§1)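 Adult male mice (~25 g) given test drug or vehicle (0.1 mL of 20% diluted Emulphor in saline) ip at the stated dose, then challenged 15 or 120 min later with pentylenetetrazole 40 mg/kg ip (in water). Animals watched 15 min after PTZ for clonic-tonic convulsions; % convulsing recorded; at least 10 animals per dose.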

Experiment [3] concerns Mus musculus. As to the kind of experiment: Proconvulsant effect on mice 15 min after ip administration of a 10 mg/kg dose. In kind it is functional. Particulars: route intraperitoneal. The method in brief: as §1
The subject of experiment [4] is Mus musculus. Nature of the experiment: Proconvulsant effect on mice 15 min after ip administration of a 25 mg/kg dose. In kind it is functional. To be noted: route intraperitoneal. In outline:
as §1

Experiment [5] relates to Mus musculus. Nature of the experiment: Proconvulsant effect on mice 120 min after ip administration of a 10 mg/kg dose. Type of experiment: functional. Particulars: route intraperitoneal. The method in brief: (§2)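 Adult male mice (~25 g) were given drug ip in vehicle (20% diluted Emulphor in saline). They were challenged with pentylenetetrazole (40 mg/kg ip, in water) 15 or 120 min later. Animals were watched for 15 min for clonic-tonic convulsions, scored as % of animals convulsing, with at least 10 animals per dose.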

The test system of experiment [6] is Mus musculus. Nature of the experiment: Proconvulsant effect on mice 15 min after ip administration of a 2.5 mg/kg dose. In kind it is functional. Particulars: route intraperitoneal. The method in brief:
as §2

The test system of experiment [7] is Mus musculus. As to the kind of experiment: Proconvulsant effect on mice 15 min after ip administration of a 20 mg/kg dose. Type of experiment: functional. To be noted: route intraperitoneal. In outline: as §2
Experiment [8] relates to Mus musculus. As to the kind of experiment: Proconvulsant effect on mice 15 min after ip administration of a 5 mg/kg dose. To be noted: route intraperitoneal. Type of experiment: functional. The method in brief: as §2
Experiment [9] deals with Mus musculus. Nature of the experiment: Proconvulsant effect on mice 15 min after ip administration of at 1.25 mg/kg dose. To be noted: route intraperitoneal. Type of experiment: functional. The method in brief:
as §2

This is an account of results in ChEMBL document CHEMBL1124212, “Synthesis of novel 3-substituted beta-carbolines as benzodiazepine receptor ligands: probing the benzodiazepine receptor pharmacophore” (J Med Chem, 1988).

Bounds are passed on as bounds.

Regarding `c1ccc2c(c1)[nH]c1cnccc12` [NORHARMANE], the IC50 (commonly the concentration that gives 50% inhibition) in experiment [1] was 1620 nM.

As to `COc1cc2c(cn1)[nH]c1ccccc12`, the concentration for half-maximal inhibition (IC50) in experiment [1] stood at 124 nM.

On to `c1ccc(CNc2cc3c(cn2)[nH]c2ccccc23)cc1`, for which the concentration for an effect of 30% (IC30) (as a rule, the concentration at which the effect reaches the 30% level) in the experiment filed under Rattus norvegicus worked out at 1280 nM.

Turning to `CCOC(=O)c1cc2c(cn1)[nH]c1ccccc12`, the figures for the Convulsion with Mus musculus [2], in the experiment on Mus musculus [3] and with Mus musculus [4] were 30%, 33% and 96%, respectively.

The compound `CCCOc1cc2c(cn1)[nH]c1ccccc12` registered a half-maximal inhibitory concentration (IC50) in experiment [1] of 11 nM.

For the compound `COC(=O)c1cc2c(cn1)[nH]c1ccccc12` [BETA-CCM], in [1], the IC50 worked out at 5 nM.

For the compound `COC(=O)c1cc2ccccc2cn1`, the IC50 in experiment [1] is 13200 nM.

With `O=[N+]([O-])c1cc2c3ccccc3nc-2c[nH]1`, the IC50 in experiment [1] turned out to be 125 nM.

Turning to `c1ccc2c(c1)[nH]c1c2ccc2[nH]c3ccccc3c21`, the IC50 in experiment [1] was 1920 nM.

As to `Oc1cc2c3ccccc3nc-2c[nH]1`, in experiment [1], the IC50 was found to be 4000 nM.

Compound `COC(=O)c1cc2c3ccccc3n(C)c2cn1` came in with a half-inhibitory concentration (IC50) in [1] of more than 50000 nM.

The compound `CCOc1cc2c(cn1)[nH]c1ccccc12` yielded an IC50 in [1] of 24 nM. The Convulsion in the experiment with Mus musculus [5] is listed as 60%; in the experiment with Mus musculus [3], 84%; in the experiment on Mus musculus [6] it was 40%; in the experiment on Mus musculus [7] it was 100%; with Mus musculus [8] it was 50%; in the experiment with Mus musculus [9] it was 30%.

Compound `CCOC(=O)c1cc2c(cn1)sc1ccccc12` gave a 50% inhibitory concentration (IC50) in experiment [1] of 980 nM.

In the case of `S=C=Nc1cc2c3ccccc3nc-2c[nH]1`, the concentration for half-maximal inhibition (IC50) in experiment [1] amounted to 8 nM.

In the case of `Clc1cc2c(cn1)[nH]c1ccccc12`, the 50% inhibitory concentration (IC50) in experiment [1] came to 45 nM.

`Cn1c2ccccc2c2c3[nH]c4ccccc4c3ncc21` showed an IC50 in experiment [1] of 1160 nM.
